ChEMBL document CHEMBL3286133, “Synthesis, biological evaluation and molecular docking studies of trans-indole-3-acrylamide derivatives, a new class of tubulin polymerization inhibitors” (Bioorg Med Chem, 2014)
The source made the active and inactive calls. No cut-off for these calls is given here.

Columns and labels:
Tubulin (Bos taurus) [1] = target: T1, Tubulin (Bos taurus) (UniProt Q6B856+Q862L2+Q862F3); experiment: Displacement of [3H]colchicine from bovine brain tubulin at 50 uM after 10 mins by liquid scintillation counting
Outline: (§1)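 [³H]colchicine binding in 0.1 mL. Bovine brain tubulin 1.0 µM, [³H]colchicine 5.0 µM, 1.0 M glutamate, 5% DMSO, inhibitor at 5 or 50 µM; 10 min at 37 °C. Reactions were stopped with ice-cold water and filtered through two stacked DEAE-cellulose filters, which were washed with cold water. Bound label was counted by liquid scintillation.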

MDA-MB-231 = experiment: Antiproliferative activity against human MDA-MB-231 cells after 48 hrs by MTT assay; type: functional, cell-based; details: MDA-MB-231, 48 h
Outline: (§2)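 MTT viability assay. HL-60 and Raji were grown in RPMI-1640 and MCF7/MDA-MB-231 in DMEM, all with 10% FBS, at 37 °C under 5% CO₂. Cells were seeded at 10,000/well, held overnight in 1% FBS medium, then exposed 48 h to 0.1–125 µM. Solvent control was 0.1% DMSO. MTT was 0.5 mg/mL for 4 h, formazan was dissolved in DMSO, and absorbance read at 570 nm. Quadruplicates; IC50 taken from concentration–response curves.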

Tubulin = Tubulin (Bos taurus, UniProt Q6B856+Q862L2+Q862F3); experiment: Inhibition of bovine brain tubulin polymerization after 20 mins by spectrophotometry
HL-60 [2] = experiment: Antiproliferative activity against human HL60 cells after 48 hrs by MTT assay; type: functional, cell-based; details: HL-60, 48 h; outline: as §2
MCF7 = experiment: Antiproliferative activity against human MCF7 cells after 48 hrs by MTT assay; type: functional, cell-based; details: MCF7, 48 h; outline: as §2
HeLa [3] = experiment: Antiproliferative activity against human HeLa cells after 48 hrs by MTT assay; type: functional, cell-based
Raji = experiment: Antiproliferative activity against human Raji cells after 48 hrs by MTT assay; type: functional, cell-based; outline: as §2
HeLa [4] = experiment: Cell cycle arrest in human HeLa cells assessed as decrease in accumulation at G1 phase at 0 to 30 uM for 24 hrs by flow cytometry; type: functional, cell-based
Outline: (§3)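 DNA-content flow cytometry. 5×10⁵ HeLa or HL-60 cells were treated 24 h at a range of concentrations. Cells were fixed in ice-cold 70% ethanol, lysed in buffer with RNase A and 0.1% Triton X-100, and stained with PI. Phase distribution was taken from DNA histograms. Means of three independent experiments.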

HL-60 [5] = experiment: Induction of apoptosis in human HL60 cells assessed as increase in cleaved PARP level at 1 to 10 uM after 24 to 48 hrs by western blot analysis; type: functional, cell-based
Outline: (§4)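 Western blot on HL-60 cells exposed for the indicated times. Lysates were cleared at 15000 × g, 4 °C; 20 µg protein was run on 7.5–15% SDS-PAGE and transferred to PVDF. Blocking in 5% BSA for 2 h, then caspase-3 and PARP antibodies overnight at 4 °C and peroxidase secondary for 60 min. ECL detection; β-actin reprobe as loading control.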

Tubulin (Bos taurus) [6] = target: T1, Tubulin (Bos taurus); experiment: Displacement of [3H]colchicine from bovine brain tubulin at 5 uM after 10 mins by liquid scintillation counting; outline: as §1
HL-60 [7] = experiment: Induction of apoptosis in human HL60 cells assessed as increase in number of late apoptotic cells for 24 and 48 hrs by annexin-V/propidium-iodide staining based flow cytometry; type: functional, cell-based
Outline: (§5)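 Annexin-V-FITC/PI double staining with flow cytometry on HL-60 and HeLa cells after 24 or 48 h of treatment. Excitation 488 nm; emission 525 nm (FITC) and 585 nm (PI). Early apoptotic cells scored as annexin-V+/PI−, late apoptotic as annexin-V+/PI+. Means of three independent experiments.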

HeLa [8] = experiment: Induction of apoptosis in human HeLa cells assessed as increase in number of late apoptotic cells at 1 and 10 uM hrs by annexin-V/propidium-iodide staining based flow cytometry; type: functional, cell-based; details: TDE = time-dependent effect; outline: as §5
HL-60 [9] = experiment: Cell cycle arrest in human HL60 cells assessed as decrease in accumulation at S phase at 0 to 30 uM for 24 hrs by flow cytometry; type: functional, cell-based; outline: as §3
HeLa [10] = experiment: Induction of apoptosis in human HeLa cells assessed as increase in number of early apoptotic cells for 24 and 48 hrs by annexin-V/propidium-iodide staining based flow cytometry; type: functional, cell-based; outline: as §5
HeLa [11] = experiment: Induction of apoptosis in human HeLa cells assessed as increase in number of late apoptotic cells for 24 and 48 hrs by annexin-V/propidium-iodide staining based flow cytometry; type: functional, cell-based; outline: as §5
HL-60 [12] = experiment: Cell cycle arrest in human HL60 cells assessed as increase in accumulation at G2/M phase at 10 uM for 24 hrs by flow cytometry; type: functional; details: in the assay text read “at 15 to 30 uM” for “at 10 uM”; outline: as §3
HL-60 [13] = experiment: Induction of apoptosis in human HL60 cells assessed as increase in number of late apoptotic cells at 1 and 10 uM by annexin-V/propidium-iodide staining based flow cytometry; type: functional, cell-based; details: TDE = time-dependent effect; outline: as §5
HL-60 [14] = experiment: Cell cycle arrest in human HL60 cells assessed as increase in accumulation at G2/M phase for 24 hrs by flow cytometry; type: functional, cell-based; outline: as §3
HeLa [15] = experiment: Induction of apoptosis in human HeLa cells assessed as increase in number of early apoptotic cells at 1 and 10 uM hrs by annexin-V/propidium-iodide staining based flow cytometry; type: functional, cell-based; details: TDE = time-dependent effect; outline: as §5
HL-60 [16] = experiment: Induction of apoptosis in human HL60 cells assessed as increase in cleaved caspase-3 level at 1 to 10 uM after 24 to 48 hrs by western blot analysis; type: functional, cell-based; outline: as §4
HeLa [17] = experiment: Cell cycle arrest in human HeLa cells assessed as decrease in accumulation at S phase at 0 to 30 uM for 24 hrs by flow cytometry; type: functional, cell-based; outline: as §3
HL-60 [18] = experiment: Induction of apoptosis in human HL60 cells assessed as increase in number of early apoptotic cells for 24 and 48 hrs by annexin-V/propidium-iodide staining based flow cytometry; type: functional, cell-based; outline: as §5
HeLa [19] = experiment: Cell cycle arrest in human HeLa cells assessed as increase in accumulation at G2/M phase at 10 uM for 24 hrs by flow cytometry; type: functional; details: in the assay text read “at 15 to 30 uM” for “at 10 uM”; outline: as §3
HeLa [20] = experiment: Cell cycle arrest in human HeLa cells assessed as increase in accumulation at G2/M phase for 24 hrs by flow cytometry; type: functional, cell-based; outline: as §3
HL-60 [21] = experiment: Cell cycle arrest in human HL60 cells assessed as decrease in accumulation at G1 phase at 0 to 30 uM for 24 hrs by flow cytometry; type: functional, cell-based; outline: as §3
HL-60 [22] = experiment: Induction of apoptosis in human HL60 cells assessed as increase in number of early apoptotic cells at 1 and 10 uM by annexin-V/propidium-iodide staining based flow cytometry; type: functional, cell-based; details: TDE = time-dependent effect; outline: as §5

| inhibition (Tubulin (Bos taurus) [1]) [%] | IC50 (MDA-MB-231) [µM] | IC50 (Tubulin) [µM] | IC50 (HL-60 [2]) [µM] | IC50 (MCF7) [µM] | IC50 (HeLa [3]) [µM] | IC50 (Raji) [µM] | SMILES | further results |
| --- | --- | --- | --- | --- | --- | --- | --- | --- |
| 11 | > 100 | > 40 | 6.2 | > 100 | 31.4 | 10.3 | COc1ccc(NC(=O)/C=C/c2c[nH]c3ccccc23)cc1OC |  |
| 11 | > 100 | > 40 | > 100 | > 100 | > 100 | > 100 | COc1cc(OC)c(NC(=O)/C=C/c2c[nH]c3ccccc23)c(OC)c1 |  |
| 12 | > 100 | > 40 | > 100 | > 100 | 36.5 | > 100 | COc1cccc(CNC(=O)/C=C/c2c[nH]c3ccccc23)c1OC |  |
| 26 | > 100 | > 40 | 7.1 | > 100 | > 100 | 9.3 | COc1cc(NC(=O)/C=C/c2c[nH]c3ccccc23)cc(OC)c1 |  |
| 13 | > 100 | > 40 | 17.8 | > 100 | > 100 | 22.6 | COc1ccc(NC(=O)/C=C/c2c[nH]c3ccccc23)c(OC)c1 |  |
|  | > 100 | > 40 | > 100 | > 100 | > 100 | > 100 | COc1ccc(CNC(=O)/C=C/c2c[nH]c3ccccc23)c(OC)c1 |  |
| 14 | > 100 | > 40 | > 100 | > 100 | > 100 | 33.1 | COc1cc(CNC(=O)/C=C/c2c[nH]c3ccccc23)ccc1O |  |
| 15 | > 100 | > 40 | 10.1 | > 100 | > 100 | 22.9 | COc1ccc(OC)c(NC(=O)/C=C/c2c[nH]c3ccccc23)c1 |  |
| 23 | > 100 | > 40 | > 100 | > 100 | > 100 | > 100 | COc1ccc(OC)c(CNC(=O)/C=C/c2c[nH]c3ccccc23)c1 |  |
| 50 | > 100 | 17 | 5.1 | 36.3 | 23.7 | 9.5 | COc1cc(NC(=O)/C=C/c2c[nH]c3ccccc23)cc(OC)c1OC | Activity (HeLa [4]): Active; Activity (HL-60 [5]): Active; inhibition (Tubulin (Bos taurus) [6]): 11%; Activity (HL-60 [7]): Dose-dependent effect; Activity (HeLa [8]): tde; Activity (HL-60 [9]): Active; Activity (HeLa [10]): Dose-dependent effect; Activity (HeLa [11]): Dose-dependent effect; Activity (HL-60 [12]): 60%; Activity (HL-60 [13]): tde; Activity (HL-60 [14]): Dose-dependent effect; Activity (HeLa [15]): tde; Activity (HL-60 [16]): Active; Activity (HeLa [17]): Active; Activity (HL-60 [18]): Dose-dependent effect; Activity (HeLa [19]): > 80%; Activity (HeLa [20]): Dose-dependent effect; Activity (HL-60 [21]): Active; Activity (HL-60 [22]): tde |
| 13 | > 100 | > 40 | > 100 | > 100 | > 100 | > 100 | COc1ccc(CNC(=O)/C=C/c2c[nH]c3ccccc23)cc1OC |  |
